In ChEMBL document CHEMBL1143814, “Clinical and pharmacokinetic data support once-daily low-dose boosted saquinavir (1,200 milligrams saquinavir with 100 milligrams ritonavir) in treatment-naive or limited protease inhibitor-experienced human immunodeficiency virus-infected patients” (Antimicrob Agents Chemother, 2007):

What was measured:
Format in all cases: ADME, organism-based
[1] = organism: Homo sapiens; assay: Ratio of elimination half life in PBMC cellular compartment to plasma in HIV infected virological failure patient
Procedure, shortened: (§1)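 Steady-state study (≥1 month on once-daily saquinavir 1,200 mg + ritonavir 100 mg with two NRTIs). 24-h profile: blood drawn predose and at 2, 4, 6, 8, 12 and 24 h after supervised intake. Plasma was separated, and PBMC were isolated on a Ficoll gradient, weighed, and volume was taken as weight. Saquinavir was measured by HPLC-UV at 215 nm (LLOQ 40 ng/ml). Noncompartmental analysis was used, with terminal slope from the 12–24 h points. Ratio = intracellular/plasma.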

[2] = AUC (0 to 24 hrs) in PBMC cellular compartment of HIV infected virological failure patient; set-up: time < 24 hr; conditions: human
Procedure, shortened: (§2)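 PBMC drug levels, same once-daily saquinavir/ritonavir 1,200/100 mg regimen at steady state, same sampling times. PBMC were isolated from EDTA blood diluted 1:1 in PBS (pH 7.4) by Ficoll density centrifugation and washed twice in PBS. Pellet volume was taken as equal to its weight. Pellets were frozen at −70°C and assayed by HPLC-UV at 215 nm. Analysis was noncompartmental, with the terminal phase from the 12–24 h points.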

[3] = Cmin in HIV infected virological failure patient plasma after 24 hrs; conditions: human, read-out: Cmin
Procedure, shortened: (§3)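 Plasma PK at steady state (≥1 month) in HIV patients on once-daily saquinavir 1,200 mg plus ritonavir 100 mg and two NRTIs. EDTA blood was drawn predose and at 2, 4, 6, 8, 12 and 24 h after supervised intake, or as a single 24 ± 0.5 h trough. Plasma was stored at −70°C and assayed by HPLC-UV at 215 nm (LLOQ 40 ng/ml). Parameters were noncompartmental, with the terminal slope from the 12–24 h points.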

[4] = Cmax in HIV infected virological failure patient plasma after 24 hrs; conditions: human; procedure, shortened: as §3
[5] = Cmin in HIV infected patient plasma after 24 hrs; conditions: human, read-out: Cmin; procedure, shortened: as §3
[6] = Ratio of AUC (0 to 24 hrs) in PBMC cellular compartment to plasma in HIV infected patient; conditions: human, read-out: AUC_ratio; procedure, shortened: as §1
[7] = AUC (0 to 24 hrs) in HIV infected virological failure patient plasma; set-up: time < 24 hr; conditions: human; procedure, shortened: as §1
[8] = Elimination half life in HIV infected patient plasma after 24 hrs; conditions: human; procedure, shortened: as §3
[9] = Elimination half life in PBMC cellular compartment of HIV infected patient after 24 hrs; conditions: human; procedure, shortened: as §2
[10] = Elimination half life in HIV infected virological failure patient plasma after 24 hrs; conditions: human; procedure, shortened: as §3
[11] = Cmax in PBMC cellular compartment of HIV infected virological failure patient after 24 hrs; conditions: human; procedure, shortened: as §2
[12] = AUC (0 to 24 hrs) in PBMC cellular compartment of HIV infected patient after 24 hrs; set-up: time < 24 hr; conditions: human; procedure, shortened: as §2
[13] = organism: Homo sapiens; assay: Ratio of Cmax in PBMC cellular compartment to plasma in HIV infected virological failure patient; procedure, shortened: as §1
[14] = AUC (0 to 24 hrs) in HIV infected patient plasma after 24 hrs; set-up: time < 24 hr; conditions: human; procedure, shortened: as §3
[15] = organism: Homo sapiens; assay: Ratio of elimination half life in PBMC cellular compartment to plasma in HIV infected patient; procedure, shortened: as §1
[16] = Ratio of Cmin in PBMC cellular compartment to plasma in HIV infected patient; conditions: human, read-out: Cmin_ratio
Procedure, shortened: (§4)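 Trough (Cmin) saquinavir was sampled at steady state on once-daily 1,200/100 mg saquinavir/ritonavir, either as the 24-h point of the full profile or as a single sample 24 ± 0.5 h postdose. Plasma and Ficoll-isolated PBMC (volume from weight) were assayed by HPLC-UV at 215 nm (LLOQ 40 ng/ml). Ratio = intracellular/plasma concentration.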

[17] = Elimination half life in PBMC cellular compartment of HIV infected virological failure patient after 24 hrs; conditions: human; procedure, shortened: as §2
[18] = Cmin in PBMC cellular compartment of HIV infected virological failure patient after 24 hrs; conditions: human, read-out: Cmin; procedure, shortened: as §2
[19] = Ratio of Cmin in PBMC cellular compartment to plasma in HIV infected virological failure patient; conditions: human, read-out: Cmin_ratio; procedure, shortened: as §4
[20] = organism: Homo sapiens; assay: Ratio of Cmax in PBMC cellular compartment to plasma in HIV infected patient; procedure, shortened: as §1
[21] = Ratio of AUC (0 to 24 hrs) in PBMC cellular compartment to plasma in HIV infected virological failure patient; conditions: human, read-out: AUC_ratio; procedure, shortened: as §1
[22] = Cmax in HIV infected patient plasma after 24 hrs; conditions: human; procedure, shortened: as §3
[23] = in the assay text read “HIV infected patient” for “HIV infected virological failure patient”

t1/2_ratio [1]: 1.5
AUC(0-t) at 24 h [2]: 132000 ng·h/mL
concentration at 24 h [3]: 384 ng/mL
Cmax [4]: 3320 ng/mL
concentration at 24 h [5]: 431 ng/mL
Kp [6]: 2.75
AUC(0-t) at 24 h [7]: 35300 ng·h/mL
half-life [8]: 8.25 h
half-life [9]: 12.5 h
half-life [10]: 8.51 h
Cmax [11]: 15200 ng/mL
Cmax [11, 23]: 10100 ng/mL
AUC(0-t) at 24 h [12]: 99500 ng·h/mL
Cmax_ratio [13]: 4.46 (null)
AUC(0-t) at 24 h [14]: 34300 ng·h/mL
t1/2_ratio [15]: 1.5
Kp [16]: 2.39
half-life [17]: 10.9 h
concentration at 24 h [18, 23]: 996 ng/mL
concentration at 24 h [18]: 1220 ng/mL
Kp [19]: 3.01
Cmax_ratio [20]: 2.75 (null)
Kp [21]: 3.53
Cmax [22]: 3670 ng/mL
Compound: CC(C)(C)NC(=O)[C@@H]1C[C@@H]2CCCC[C@@H]2CN1C[C@@H](O)[C@H](Cc1ccccc1)NC(=O)[C@H](CC(N)=O)NC(=O)c1ccc2ccccc2n1 [SAQUINAVIR]
